The source made the active and inactive calls. No cut-off for these calls is given here.
Assays:
[1] = test system: Capan-2; test: Cytotoxicity against human Capan-2 cells; type: functional
How it was run: (§1)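 Human cancer lines (A375, MDA-MB-231, OMM-1, UPMM-2, CAPAN-2, HepG2, HT-29, HCT116) treated up to 30 μM. CC50 derived from concentration–response viability plots. Mean ± SEM, n ≥ 6. Two-tailed unpaired t test used between compounds.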

[2] = test system: HT-29; test: Cytotoxicity against human HT-29 cells; type: functional; how it was run: as §1
[3] = Metabolic stability in mouse liver microsomes assessed as half life preincubated for 15 mins followed by UDPGA addition and measured after 2 hrs by LC-MS/MS analysis; type: ADME, Microsome; details: time 135 min
How it was run: (§2)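 Mouse and human liver microsomes incubated with UDPGA cofactor. Half-life and percent parent remaining at 120 min reported. Mean of at least two independent experiments, each in two technical replicates.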

[4] = test system: A-375; test: Antitumor activity against human A-375 cells xenografted in NMRI-Foxn1nu mouse assessed as reduction in tumor volume at 30 mg/kg, ip administered as 3 days on and 2 days off schedule and measured after 15 days; type: functional; parameters: scale not given: the % may be the effect or the level left; details: time 15 day
How it was run: (§3)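 Female NMRI-Foxn1nu mice with subcutaneous A375 flank tumors, grouped by matched tumor volume. Dosing: 30 mg/kg ip or saline, 3 days daily then 2 days off. Tumors measured by digital caliper until day 15. Excised tumors then sized as (W × D × L)/2 and weighed. n = 8; Mann–Whitney two-tailed test for the excised endpoints.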

[5] = Tolerability in CD1 mouse assessed as lethargy at 138 micromol/kg, ip; type: toxicity; details: in vivo, dose 138 µmol/kg
How it was run: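 Female CD1 mice given daily ip injections at 138 μmol/kg (62 mg/kg). Animals observed for arched backs and lethargy.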

[6] = Metabolic stability in human liver microsomes assessed as parent compound remaining preincubated for 15 mins followed by UDPGA addition and measured after 2 hrs by LC-MS/MS analysis; type: ADME, Microsome; details: time 135 min, read-out: Stability; how it was run: as §2
[7] = Metabolic stability in dog liver microsomes assessed as half life preincubated for 15 mins followed by NADPH addition and measured after 1 to 2 hrs by LC-MS/MS analysis; type: ADME, Canis lupus familiaris, Microsome; details: liver microsomes, time 75-135 min
How it was run: (§4)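 Microsomal stability assessed in mouse, human, rat or dog liver microsomes with NADPH cofactor. Half-life and percent parent remaining at 60 and 120 min reported. Mean of at least two independent experiments, each in two technical replicates.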

[8] = Cytotoxicity against human UPMM-2 cells; type: functional; how it was run: as §1
[9] = Aqueous kinetic solubility of the compound in PBS at pH 7.4 at 250 uM incubated for 24 hrs by UPLC/MS analysis; type: physicochemical; details: read-out: Kinetic_solubility
How it was run: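 Kinetic solubility measured in phosphate-buffered saline, pH 7.4. Mean of at least two independent experiments, each run in two technical replicates.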

[10] = Metabolic stability in dog liver microsomes assessed as parent compound remaining preincubated for 15 mins followed by NADPH addition and measured after 1 to 2 hrs by LC-MS/MS analysis; type: ADME, Canis lupus familiaris, Microsome; details: time 75-135 min; how it was run: as §4
[11] = test system: A-375; test: Antitumor activity against human A-375 cells xenografted in NMRI-Foxn1nu mouse assessed as tumor growth inhibition at 30 mg/kg, ip administered as 3 days on and 2 days off schedule and measured after 15 days; type: functional; details: A-375, 360 h, time 15 day, read-out: TGI; how it was run: as §3
[12] = test system: BT-474; test: Cytotoxicity against human BT-474 cells; type: functional
How it was run: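 BT-474 breast cancer cells and nontumorigenic HMECs treated 48 h with concentrations up to 30 μM. CC50 derived from concentration–response viability plots. Values >30 μM assigned when viability fell by less than 50% of vehicle at 30 μM. Mean ± SEM, n ≥ 3.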

[13] = Tolerability in CD1 mouse assessed as change in water intake at 69 micromol/kg, ip administered as 3 days on and 2 days off schedule and measured after 15 days; type: toxicity, organism-based; details: in vivo, dose 69 µmol/kg
How it was run: (§5)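 Female CD1 mice given 69 μmol/kg (31 mg/kg) ip, 3 days daily then 2 days off, or saline. Body weight, food intake and water intake monitored daily for 15 days. Weight expressed relative to the day before treatment (100%). Mean ± SEM, n = 3.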

[14] = Volume of distribution in CD1 mouse at 10 mg/kg, ip measured upto 24 hrs; type: ADME, organism-based; details: in vivo
How it was run: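 Female CD1 mice given a single 10 mg/kg ip dose. Plasma concentration–time profile analyzed by noncompartmental analysis for half-life and volume of distribution. A two-compartment model was also fitted.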

[15] = Tolerability in CD1 mouse assessed as reduction in body weight at 138 micromol/kg, ip administered every other day for 8 days; type: toxicity, organism-based; details: in vivo, 192 h, dose 138 µmol/kg, time 8 day
How it was run: (§6)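 Body weight tracked in female CD1 mice under three regimens: 138 μmol/kg (62 mg/kg) ip daily, assessed after 2 days; 138 μmol/kg every other day over 8 days; 69 μmol/kg (31 mg/kg) daily over 8 days.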

[16] = test system: A-375; test: Cytotoxicity against human A-375 cells; type: functional; how it was run: as §1
[17] = Toxicity in NMRI-Foxn1nu mouse xenografted with human A-375 cells assessed as reduction in body weight at 30 mg/kg, ip administered as 3 days on and 2 days off schedule and measured after 15 days; type: organism-based; details: in vivo, 360 h, time 15 day
How it was run: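 A375 xenograft-bearing female NMRI-Foxn1nu mice received 30 mg/kg ip or saline on a 3-days-on/2-days-off schedule. Body weight recorded daily to day 15, expressed relative to weight on the day before treatment (set to 100%). n = 8.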

[18] = Metabolic stability in human liver microsomes assessed as parent compound remaining preincubated for 15 mins followed by NADPH addition and measured after 1 hr by LC-MS/MS analysis; type: ADME, Microsome; details: time 75 min, read-out: Stability; how it was run: as §4
[19] = test system: A375 (human); test: Inhibition of autophagy in human A375 cells expressing EGFP-LC3B assessed as accumulation of autophagosome after 24 hrs by Hoechst 33342 staining based fluorescent microscopy analysis; details: dose 1.25-5 µM
[20] = Tolerability in CD1 mouse assessed as change in food intake at 69 micromol/kg, ip administered as 3 days on and 2 days off schedule and measured after 15 days; type: toxicity, organism-based; details: in vivo, 360 h, dose 69 µmol/kg, time 15 day; how it was run: as §5
[21] = test system: HCT-116; test: Cytotoxicity against human HCT-116 cells; type: functional; how it was run: as §1
[22] = test system: A-375; test: Antitumor activity against human A-375 cells xenografted in NMRI-Foxn1nu mouse assessed as effect on autophagy by measuring increase in LC3-II/LC3-I ratio expression at 30 mg/kg, ip administered for 2 days by immunoblotting analysis; type: functional, organism-based; details: time 2.0 day
How it was run: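 Female NMRI-Foxn1nu mice bearing flank subcutaneous xenografts of GFP-LC3 reporter A375 cells, matched for tumor size, given 30 mg/kg ip or saline for 2 days. Euthanized 48 h after first injection. Tumor lysates immunoblotted with anti-LC3B for GFP-LC3-I and GFP-LC3-II. n = 3; unpaired two-tailed t test versus saline.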

[23] = test system: A375 (human); test: Inhibition of autophagy in human A375 cells expressing EGFP-LC3B assessed as increase in LC3-II protein level at 2.5 uM after 24 hrs by immunoblotting analysis
[24] = Tolerability in CD1 mouse assessed as reduction in body weight at 69 micromol/kg, ip administered every daily for 8 days; type: toxicity, organism-based; details: in vivo, 192 h, dose 69 µmol/kg, time 8 day; how it was run: as §6

- half-life [3]: > 2 h
- remaining at 2 h [6]: 95%
- half-life [7]: > 1 h
- solubility kinetic at 24 h, 250 µM [9]: > 250 µM
- Stability [10]: 89%
- Vd [14]: 106.07 L/kg
- remaining at 1 h [18]: 81%
SMILES: Fc1ccc(C2(NCc3ccc(F)c(CC4CCNCC4)c3)CCCC2)cc1
- CC50 [1]: 6.86 µM
- CC50 [2]: 4.74 µM
- Activity [4]: 60%
- Activity [5]: Non-Toxic
- CC50 [8]: 1.09 µM
- inhibition in vivo at 30 mg/kg [11]: 55%
- CC50 [12]: 2.31 µM
- Activity [13]: Non-Toxic
- Activity [15]: Toxic
- CC50 [16]: 2.56 µM
- Activity [17]: Non-Toxic
- inhibition [19]: Dose-Dependent Effect
- Activity [20]: Non-Toxic
- CC50 [21]: 4.56 µM
- Activity [22]: Active
- inhibition [23]: Active
- Activity [24]: Toxic

Reference: ChEMBL document CHEMBL5344432, “Identification of a Dual Autophagy and REV-ERB Inhibitor with in Vivo Anticancer Efficacy” (J Med Chem, 2024)
